We go through 7 molecules from ChEMBL document CHEMBL1765012, “Novel interactions of fluorinated nucleotide derivatives targeting orotidine 5'-monophosphate decarboxylase” (J Med Chem, 2011).

Usually IC50 stands for the concentration that gives 50% inhibition. High values mean a need for much substance, low ones inhibition by little substance.

In one assay the test system is Plasmodium falciparum. The experiment in a line: Antimalarial activity against Plasmodium falciparum 3D7. In kind it is functional, organism-based.
A short description of assay [1]: Cytotoxicity against human OCI-AML1 cells. The assay is classed as functional, cell-based.
The test system of another assay is CHO. The experiment in a line: Cytotoxicity against CHO cells. Conditions: Cricetulus griseus. The assay is classed as cell-based.
Assay [2] has as its target Orotidine 5'-phosphate decarboxylase (Methanobacterium thermoautotrophicum) (UniProt O26232). Kind of assay: Covalent binding affinity to Methanobacterium thermoautotrophicum 5'-monophosphate decarboxylase by mass spectroscopy analysis. To be noted: Methanothermobacter thermautotrophicus. The essentials: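 Mt ODCase incubated overnight at room temperature with inhibitor (25 mM, in the dark; or 388 mM with 200 μM enzyme) in 50 mM Tris pH 7.5, 20 mM DTT, 40 mM NaCl. Enzyme mass measured by mass spectrometry against an inhibitor-free control; covalent adduct taken from a mass increase over native enzyme.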

In assay [3] the target is Orotidine 5'-phosphate decarboxylase (Methanobacterium thermoautotrophicum, UniProt O26232). The experiment in a line: Irreversible inhibition of Methanobacterium thermoautotrophicum 5'-monophosphate decarboxylase.

The source made the active and inactive calls. The rule behind the calls is not given here.

Orotidine 5'-phosphate decarboxylase (Methanobacterium thermoautotrophicum), sequence (O26232 whole entry, looked up): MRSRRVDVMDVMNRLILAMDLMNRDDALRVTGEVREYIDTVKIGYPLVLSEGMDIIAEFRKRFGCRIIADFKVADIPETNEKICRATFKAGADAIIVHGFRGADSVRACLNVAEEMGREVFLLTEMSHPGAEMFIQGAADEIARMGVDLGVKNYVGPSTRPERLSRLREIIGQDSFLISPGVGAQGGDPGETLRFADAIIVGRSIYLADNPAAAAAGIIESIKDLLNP
Orotidine 5'-phosphate decarboxylase, sequence (O26232 whole entry): as the sequence (O26232 whole entry, looked up) above

For the molecule `O=c1cc(I)n([C@@H]2O[C@H](CO)[C@@H](O)[C@H]2F)c(=O)[nH]1`, the figures for the IC50 (in the assay on Plasmodium falciparum; in assay [1]; with CHO) were over 6000 µM, over 50 µM and 1360 µM, respectively.

In the case of `[N-]=[N+]=Nc1cc(=O)[nH]c(=O)n1[C@@H]1O[C@H](CO)[C@@H](O)[C@H]1F`, the IC50 was over 1000 µM in the assay with Plasmodium falciparum, over 50 µM in assay [1] and over 2000 µM with CHO.

On to `NC(=O)c1cc(=O)[nH]c(=O)n1[C@@H]1O[C@H](CO)[C@@H](O)[C@H]1F`, for which the IC50 is over 2000 µM in the assay with Plasmodium falciparum, over 50 µM in assay [1] and over 1000 µM with CHO.

`O=c1cc(I)n([C@@H]2O[C@H](CP(=O)(O)O)[C@@H](O)[C@H]2F)c(=O)[nH]1`: the outcome in assay [2] was Active.

Regarding `[N-]=[N+]=Nc1cc(=O)[nH]c(=O)n1[C@@H]1O[C@H](COP(=O)(O)O)[C@@H](O)[C@H]1F`, the Ki in assay [3] came out at 1200 µM. Also, the outcome in assay [2] was Active.

In the case of `N#Cc1cc(=O)[nH]c(=O)n1[C@@H]1O[C@H](CO)[C@@H](O)[C@H]1F`, the results for the IC50 (in the assay on Plasmodium falciparum; in assay [1]; in the assay on CHO) were over 1000 µM, over 50 µM and over 600 µM, respectively.

`N#Cc1cn([C@@H]2O[C@H](CO)[C@@H](O)[C@H]2F)c(=O)[nH]c1=O`: the IC50 with Plasmodium falciparum was 1090 µM; in assay [1], over 50 µM; in the assay on CHO it was over 1000 µM.
